ChEMBL document CHEMBL3046529, “Chiral gamma-aryl-1H-1,2,4-triazole derivatives as highly potential antifungal agents: Design, synthesis, structure, and in vitro fungicidal activities” (J Agric Food Chem, 2008)

Experiments:
Botrytis cinerea [1] = assay: In vitro fungicidal activity against Botryotinia fuckeliana assessed as mycelial growth inhibition at 100 mg/l at 26 degC after 48 hr by agar diffusion assay; type: functional; details: read-out: GI
In short: (§1)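 Compound is dissolved in DMF and added aseptically to autoclaved agar that has cooled to about 45-50 °C, giving 100 mg/L in the medium. Solvent never exceeds […]. Plain medium is the blank. A 5 mm mycelial plug, cut from the margin of an actively growing colony, goes in the plate centre. Three replicate plates are sealed and kept at 26 °C in darkness. Colony diameter is read at 48 h. Inhibition % = (control − treated diameter)/control diameter.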

Fusarium graminearum [2] = assay: In vitro fungicidal activity against Fusarium graminearum assessed as mycelial growth inhibition at 100 mg/l at 26 degC after 48 hr by agar diffusion assay; type: functional; details: read-out: GI; in short: as §1
Rhizoctonia solani [3] = assay: In vitro fungicidal activity against Rhizoctonia solani assessed as mycelial growth inhibition at 100 mg/l at 26 degC after 48 hr by agar diffusion assay; type: functional; details: read-out: GI; in short: as §1
Dothiorella gregaria [4] = assay: In vitro fungicidal activity against Dothiorella gregaria assessed as mycelial growth inhibition at 100 mg/l at 26 degC after 48 hr by agar diffusion assay; type: functional; details: read-out: GI; in short: as §1
Colletotrichum gossypii [5] = assay: In vitro fungicidal activity against Colletotrichum gossypii assessed as mycelial growth inhibition at 100 mg/l at 26 degC after 48 hr by agar diffusion assay; type: functional; details: read-out: GI; in short: as §1
Fusarium oxysporum [6] = assay: In vitro fungicidal activity against Fusarium oxysporum assessed as mycelial growth inhibition at 100 mg/l at 26 degC after 48 hr by agar diffusion assay; type: functional; details: read-out: GI; in short: as §1
Fusarium graminearum [7] = assay: In vitro fungicidal activity against Fusarium graminearum assessed as mycelial growth inhibition at 26 degC after 48 hr by agar diffusion assay; type: functional, organism-based
Botrytis cinerea [8] = assay: In vitro fungicidal activity against Botryotinia fuckeliana assessed as mycelial growth inhibition at 50 mg/l at 26 degC after 48 hr by agar diffusion assay; type: functional; details: read-out: GI
Rhizoctonia solani [9] = assay: In vitro fungicidal activity against Rhizoctonia solani assessed as mycelial growth inhibition at 26 degC after 48 hr by agar diffusion assay; type: functional, organism-based
Botrytis cinerea [10] = assay: In vitro fungicidal activity against Botryotinia fuckeliana assessed as mycelial growth inhibition at 26 degC after 48 hr by agar diffusion assay; type: functional, organism-based
Dothiorella gregaria [11] = assay: In vitro fungicidal activity against Dothiorella gregaria assessed as mycelial growth inhibition at 50 mg/l at 26 degC after 48 hr by agar diffusion assay; type: functional; details: read-out: GI
Colletotrichum gossypii [12] = assay: In vitro fungicidal activity against Colletotrichum gossypii assessed as mycelial growth inhibition at 50 mg/l at 26 degC after 48 hr by agar diffusion assay; type: functional; details: read-out: GI
Rhizoctonia solani [13] = assay: In vitro fungicidal activity against Rhizoctonia solani assessed as mycelial growth inhibition at 50 mg/l at 26 degC after 48 hr by agar diffusion assay; type: functional; details: read-out: GI
Dothiorella gregaria [14] = assay: In vitro fungicidal activity against Dothiorella gregaria assessed as mycelial growth inhibition at 26 degC after 48 hr by agar diffusion assay; type: functional, organism-based
Fusarium oxysporum [15] = assay: In vitro fungicidal activity against Fusarium oxysporum assessed as mycelial growth inhibition at 26 degC after 48 hr by agar diffusion assay; type: functional, organism-based
Fusarium graminearum [16] = assay: In vitro fungicidal activity against Fusarium graminearum assessed as mycelial growth inhibition at 50 mg/l at 26 degC after 48 hr by agar diffusion assay; type: functional; details: read-out: GI
Fusarium oxysporum [17] = assay: In vitro fungicidal activity against Fusarium oxysporum assessed as mycelial growth inhibition at 50 mg/l at 26 degC after 48 hr by agar diffusion assay; type: functional; details: read-out: GI
Colletotrichum gossypii [18] = assay: In vitro fungicidal activity against Colletotrichum gossypii assessed as mycelial growth inhibition at 26 degC after 48 hr by agar diffusion assay; type: functional, organism-based

Compound | inhibition of growth at 100 µg/mL (Botrytis cinerea [1]) | inhibition of growth at 100 µg/mL (Fusarium graminearum [2]) | inhibition of growth at 100 µg/mL (Rhizoctonia solani [3]) | inhibition of growth at 100 µg/mL (Dothiorella gregaria [4]) | inhibition of growth at 100 µg/mL (Colletotrichum gossypii [5]) | inhibition of growth at 100 µg/mL (Fusarium oxysporum [6]) | EC50 (Fusarium graminearum [7]) | inhibition of growth at 50 µg/mL (Botrytis cinerea [8]) | EC50 (Rhizoctonia solani [9]) | EC50 (Botrytis cinerea [10]) | inhibition of growth at 50 µg/mL (Dothiorella gregaria [11]) | inhibition of growth at 50 µg/mL (Colletotrichum gossypii [12]) | inhibition of growth at 50 µg/mL (Rhizoctonia solani [13]) | EC50 (Dothiorella gregaria [14]) | EC50 (Fusarium oxysporum [15]) | inhibition of growth at 50 µg/mL (Fusarium graminearum [16]) | inhibition of growth at 50 µg/mL (Fusarium oxysporum [17]) | EC50 (Colletotrichum gossypii [18])
CCC[C@H](CCn1cncn1)c1ccc(F)cc1 | 71% | 85% | 90% | 100% | 95% | 82% | – | – | – | – | – | – | – | – | – | – | – | –
CCC[C@@H](CCn1cncn1)c1ccc(F)cc1 | 94% | 83% | 86% | 83% | 90% | 73% | – | – | – | – | – | – | – | – | – | – | – | –
CCC[C@H](CCn1cncn1)c1ccc(OC)cc1 | 60% | 66% | 78% | 90% | 80% | 90% | – | – | – | – | – | – | – | – | – | – | – | –
CCC[C@@H](CCn1cncn1)c1ccc(OC)cc1 | 92% | 76% | 90% | 93% | 90% | 75% | – | – | – | – | – | – | – | – | – | – | – | –
CCCC[C@H](CCn1cncn1)c1ccccc1 | 91% | 71% | 90% | 100% | 87% | 66% | – | – | – | – | – | – | – | – | – | – | – | –
CCCC[C@@H](CCn1cncn1)c1ccccc1 | 91% | 71% | 87% | 96% | 82% | 74% | – | – | – | – | – | – | – | – | – | – | – | –
CCCC[C@H](CCn1cncn1)c1ccc(F)cc1 | 100% | 95% | 100% | 100% | 100% | 100% | 66 µM | 100% | 36 µM | 61 µM | 100% | 100% | 99% | 15 µM | 112 µM | 89% | 99% | 61 µM
CCCC[C@@H](CCn1cncn1)c1ccc(F)cc1 | 96% | 83% | 100% | 97% | 95% | 96% | 104 µM | 81% | 49 µM | 56 µM | 71% | 85% | 88% | 79 µM | 109 µM | 70% | 88% | 63 µM
CCCC[C@H](CCn1cncn1)c1ccc(Cl)cc1 | 88% | 73% | 91% | 100% | 85% | 82% | – | – | – | – | – | – | – | – | – | – | – | –
CCCC[C@@H](CCn1cncn1)c1ccc(Cl)cc1 | 94% | 69% | 84% | 97% | 85% | 78% | – | – | – | – | – | – | – | – | – | – | – | –
CC(C)(C)C(=O)C(Oc1ccc(Cl)cc1)n1cncn1 (configuration not stated) [TRIADIMEFON] | 96% | 76% | 100% | 71% | 100% | 97% | 163 µM | 78% | 14 µM | 41 µM | 14% | 97% | 91% | 317 µM | 40 µM | 59% | 91% | 19 µM
